Calls of active or inactive are those of the source. No cut-off for these calls is given here.

Consider one compound from ChEMBL document CHEMBL2384907, “Identification of substituted pyrimido[5,4-b]indoles as selective Toll-like receptor 4 ligands” (J Med Chem, 2013).

Common to all, as to format: cell-based
Assay [1] deals with T1, Toll-like receptor 8 (Homo sapiens) (UniProt Q9NR97).
T1 sequence (whole entry): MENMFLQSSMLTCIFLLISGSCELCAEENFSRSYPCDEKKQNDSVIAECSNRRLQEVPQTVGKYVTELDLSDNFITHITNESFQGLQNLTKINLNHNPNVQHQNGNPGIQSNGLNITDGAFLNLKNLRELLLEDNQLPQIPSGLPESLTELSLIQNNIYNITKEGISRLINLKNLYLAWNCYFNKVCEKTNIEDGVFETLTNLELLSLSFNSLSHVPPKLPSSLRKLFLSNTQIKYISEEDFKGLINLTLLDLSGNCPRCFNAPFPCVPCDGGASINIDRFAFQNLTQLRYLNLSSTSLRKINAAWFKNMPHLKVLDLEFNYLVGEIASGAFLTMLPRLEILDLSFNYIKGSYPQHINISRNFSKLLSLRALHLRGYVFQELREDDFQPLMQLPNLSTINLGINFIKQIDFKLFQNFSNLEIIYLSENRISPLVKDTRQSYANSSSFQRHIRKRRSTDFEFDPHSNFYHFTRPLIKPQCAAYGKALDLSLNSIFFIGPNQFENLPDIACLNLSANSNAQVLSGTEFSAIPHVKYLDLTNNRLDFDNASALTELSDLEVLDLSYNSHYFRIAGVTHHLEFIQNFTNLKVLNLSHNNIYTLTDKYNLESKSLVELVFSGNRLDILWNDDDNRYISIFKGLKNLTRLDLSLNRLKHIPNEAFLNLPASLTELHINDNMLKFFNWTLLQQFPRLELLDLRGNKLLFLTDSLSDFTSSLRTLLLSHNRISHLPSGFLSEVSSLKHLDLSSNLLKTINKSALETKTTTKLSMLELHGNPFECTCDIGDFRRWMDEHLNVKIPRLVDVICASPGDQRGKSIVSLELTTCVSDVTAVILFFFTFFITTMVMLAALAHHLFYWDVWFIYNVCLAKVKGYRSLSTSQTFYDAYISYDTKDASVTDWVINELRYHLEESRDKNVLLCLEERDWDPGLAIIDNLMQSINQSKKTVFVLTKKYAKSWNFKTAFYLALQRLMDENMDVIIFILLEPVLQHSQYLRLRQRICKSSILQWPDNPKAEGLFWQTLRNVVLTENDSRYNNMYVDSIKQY
Put plainly: Activation of human TLR8 transfected in HEK293 cells at 10 uM after 20 to 24 hrs by SEAP assay.

Assay [2] has as its target T2, Toll-like receptor 4 (Mus musculus) (UniProt Q9QUK6).
T2 sequence (whole entry): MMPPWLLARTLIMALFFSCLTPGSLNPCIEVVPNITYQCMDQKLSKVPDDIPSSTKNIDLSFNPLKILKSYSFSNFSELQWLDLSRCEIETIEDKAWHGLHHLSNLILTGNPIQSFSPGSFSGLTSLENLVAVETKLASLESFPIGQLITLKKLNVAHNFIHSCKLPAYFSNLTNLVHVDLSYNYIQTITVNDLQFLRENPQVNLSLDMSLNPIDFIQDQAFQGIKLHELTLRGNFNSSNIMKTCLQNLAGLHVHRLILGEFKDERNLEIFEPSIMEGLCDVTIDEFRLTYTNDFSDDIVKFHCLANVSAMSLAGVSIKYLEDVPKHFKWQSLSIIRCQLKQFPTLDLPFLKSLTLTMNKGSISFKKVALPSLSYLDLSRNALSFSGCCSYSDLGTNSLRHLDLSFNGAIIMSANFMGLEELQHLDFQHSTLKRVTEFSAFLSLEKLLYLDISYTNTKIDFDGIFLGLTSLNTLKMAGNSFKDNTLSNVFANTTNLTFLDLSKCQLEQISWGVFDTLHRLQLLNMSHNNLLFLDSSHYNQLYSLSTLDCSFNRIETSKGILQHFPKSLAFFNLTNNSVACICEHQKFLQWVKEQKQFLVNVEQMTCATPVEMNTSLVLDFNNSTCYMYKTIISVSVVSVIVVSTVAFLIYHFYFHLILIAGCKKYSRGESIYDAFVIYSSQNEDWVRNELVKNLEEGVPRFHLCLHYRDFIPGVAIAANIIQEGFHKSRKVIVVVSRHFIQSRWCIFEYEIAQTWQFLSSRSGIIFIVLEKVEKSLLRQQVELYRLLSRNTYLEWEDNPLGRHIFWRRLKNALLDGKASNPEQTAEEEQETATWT
Put plainly: Activation of TLR4 in C57BL/6 mouse BMDC cells assessed as AUC of IL6 release after 18 hrs by ELISA relative to N-cyclohexyl-2-(4-oxo-3-phenyl-4,5-dihydro-3H-pyrimido[5,4-b]indol-2-ylthio)acetamide. The method, boiled down:
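C57BL/6 bone marrow DC, 10^5 cells/well in RPMI-10% FCS, 18 h at 37 °C with titrated doses 312 nM–10 μM; supernatant IL-6 by ELISA. Each curve converted to percent activity (background subtracted, plate-adjusted), AUC by trapezoid method, normalized to reference hit set at 100 per experiment. LPS 10 ng/mL positive control; 0.5% DMSO vehicle.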
(In general: In an ELISA, binding on a coated surface is turned into a signal by an enzyme label.)

Assay [3] has as its target Toll-like receptor 4/MD-2/CD14 (Homo sapiens) (UniProt O00206+Q9Y6Y9+P08571). The experiment in a line: Activation of human TLR4/MD-2/CD14 transfected in HEK293 cells at 10 uM after 20 to 24 hrs by SEAP assay.
The target in assay [4] is Toll-like receptor 4 (Homo sapiens) (UniProt O00206). The experiment in a line: Activation of human TLR4 transfected in HEK293 cells assessed as NFkappaB activation after 20 to 24 hrs by SEAP assay. The method, boiled down:
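Human or mouse TLR4 HEK-Blue cells (2.5 × 10^4/well) incubated with graded concentrations for 20–24 h; NFκB-driven SEAP in culture supernatant measured colorimetrically.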

Chain of Toll-like receptor 4 (Homo sapiens) (O00206 whole entry): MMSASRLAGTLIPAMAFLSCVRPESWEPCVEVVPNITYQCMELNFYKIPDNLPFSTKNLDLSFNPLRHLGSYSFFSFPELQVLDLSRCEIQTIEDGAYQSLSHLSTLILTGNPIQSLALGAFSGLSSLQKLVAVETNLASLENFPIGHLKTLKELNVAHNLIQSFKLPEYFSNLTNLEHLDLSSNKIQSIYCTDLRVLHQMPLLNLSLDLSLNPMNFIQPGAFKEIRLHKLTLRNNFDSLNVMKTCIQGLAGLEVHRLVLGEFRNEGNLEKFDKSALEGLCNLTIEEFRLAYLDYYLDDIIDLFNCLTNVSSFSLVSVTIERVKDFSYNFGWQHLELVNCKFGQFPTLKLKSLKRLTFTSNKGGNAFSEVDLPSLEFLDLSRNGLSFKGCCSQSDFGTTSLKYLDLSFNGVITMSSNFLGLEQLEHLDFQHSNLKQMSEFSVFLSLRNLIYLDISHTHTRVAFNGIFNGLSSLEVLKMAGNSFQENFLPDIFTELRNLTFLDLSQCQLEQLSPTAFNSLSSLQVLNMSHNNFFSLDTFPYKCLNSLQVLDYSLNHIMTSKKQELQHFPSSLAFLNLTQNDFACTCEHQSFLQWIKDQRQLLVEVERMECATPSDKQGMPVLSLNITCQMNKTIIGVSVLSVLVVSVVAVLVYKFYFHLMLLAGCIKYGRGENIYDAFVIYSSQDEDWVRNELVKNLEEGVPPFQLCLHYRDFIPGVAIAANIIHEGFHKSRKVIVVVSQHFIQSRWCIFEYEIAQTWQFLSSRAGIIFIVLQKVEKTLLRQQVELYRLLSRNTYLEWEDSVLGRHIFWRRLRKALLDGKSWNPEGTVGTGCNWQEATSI

For the compound `O=C(CSc1nc2c([nH]c3ccccc32)c(=O)n1-c1ccccc1)NC1CCCCC1`, in assay [1], the result was inactive. For the same compound, the figures for the Activity in assay [2] and in assay [4] were 100% and “Dose-dependent effect”, respectively. Further, the result in assay [3] was Active.
